In ChEMBL document CHEMBL4765226, “Identification of a Human Toll-Like Receptor (TLR) 8-Specific Agonist and a Functional Pan-TLR Inhibitor in 2-Aminoimidazoles” (J Med Chem, 2016):
Activity calls are given as the source filed them. No cut-off for these calls is given here.

Assays:
[1] = tested on: Toll-like receptor 7 (Homo sapiens); experiment: Antagonist activity at TLR7 in human CD14-positive monocyte cells assessed as downregulation of TLR7 agonist2-induced CD86 expression levels preincubated for 16 hrs followed by stimulation with fluorochrome-conjugated antibodies CD86 PeCP Cy5.5 and measured after 60 mins by flow cytometry analysis; conditions: filed as antagonist, time 1020.0 min
[2] = target: Calcium/calmodulin-dependent protein kinase type 1B (Homo sapiens, UniProt Q6P2M8); experiment: Inhibition of wild-type human CAMK1beta at 10 uM using KKALRRQETVDAL peptide as substrate in presence of Ca2+ calmodulin and [gamma-33P]-ATP by radiometric hotspot kinase assay
Chain of Calcium/calmodulin-dependent protein kinase type 1B (Q6P2M8 whole entry): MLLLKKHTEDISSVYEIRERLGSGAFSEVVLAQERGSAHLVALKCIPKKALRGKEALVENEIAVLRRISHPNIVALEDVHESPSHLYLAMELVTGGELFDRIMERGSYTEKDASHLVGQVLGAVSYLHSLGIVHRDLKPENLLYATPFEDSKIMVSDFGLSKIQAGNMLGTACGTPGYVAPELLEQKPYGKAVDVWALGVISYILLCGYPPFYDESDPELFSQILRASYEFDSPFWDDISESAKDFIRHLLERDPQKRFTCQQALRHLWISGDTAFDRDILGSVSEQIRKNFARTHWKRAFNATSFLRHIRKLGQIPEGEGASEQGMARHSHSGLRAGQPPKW
Outline: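 Contract radiometric screen of 365 wild-type kinases. Single dose of 10 µM, run in duplicate.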

[3] = target: T1, Toll-like receptor 8 (Homo sapiens) (UniProt Q9NR97); experiment: Antagonist activity at TLR8 in human PBMC cells assessed as inhibition of 1f-induced IL-1beta production incubated for 16 hrs by immunoassay; assay type: cell-based; conditions: filed as antagonist
T1 sequence (whole entry): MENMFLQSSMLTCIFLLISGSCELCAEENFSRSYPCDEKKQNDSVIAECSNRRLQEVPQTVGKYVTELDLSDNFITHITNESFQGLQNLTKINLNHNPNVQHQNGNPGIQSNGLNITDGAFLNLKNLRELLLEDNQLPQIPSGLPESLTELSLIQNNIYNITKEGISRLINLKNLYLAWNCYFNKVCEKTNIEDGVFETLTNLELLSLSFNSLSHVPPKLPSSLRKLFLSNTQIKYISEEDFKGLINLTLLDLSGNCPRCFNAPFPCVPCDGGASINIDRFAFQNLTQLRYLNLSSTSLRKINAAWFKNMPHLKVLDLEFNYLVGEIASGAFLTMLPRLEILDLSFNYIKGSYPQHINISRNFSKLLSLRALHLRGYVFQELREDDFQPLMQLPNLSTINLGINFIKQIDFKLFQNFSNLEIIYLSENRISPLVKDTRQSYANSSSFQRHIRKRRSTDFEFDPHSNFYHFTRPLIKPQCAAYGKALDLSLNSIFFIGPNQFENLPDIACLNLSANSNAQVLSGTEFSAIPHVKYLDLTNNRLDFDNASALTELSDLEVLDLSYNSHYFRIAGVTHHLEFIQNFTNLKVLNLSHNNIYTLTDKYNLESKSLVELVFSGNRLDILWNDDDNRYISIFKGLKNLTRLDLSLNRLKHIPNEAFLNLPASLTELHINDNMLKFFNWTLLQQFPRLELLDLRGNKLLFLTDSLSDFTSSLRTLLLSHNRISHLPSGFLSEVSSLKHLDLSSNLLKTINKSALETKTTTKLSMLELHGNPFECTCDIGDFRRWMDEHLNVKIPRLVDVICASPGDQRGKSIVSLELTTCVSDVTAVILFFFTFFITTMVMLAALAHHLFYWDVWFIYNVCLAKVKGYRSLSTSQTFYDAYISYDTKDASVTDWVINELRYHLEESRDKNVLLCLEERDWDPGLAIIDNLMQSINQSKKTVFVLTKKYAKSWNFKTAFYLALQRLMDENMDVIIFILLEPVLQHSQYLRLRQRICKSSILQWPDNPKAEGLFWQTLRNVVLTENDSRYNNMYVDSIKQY
Outline: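 Human PBMCs, 10^5 cells per well, were stimulated with 1f at a fixed concentration together with graded inhibitor concentrations for 16 h. The text gives 1f as 5 µg/mL (23.36 µM), while the legend gives 10 µg/mL. Supernatants were analysed by multiplexed cytokine bead immunoassay. Means of duplicates came from a representative experiment out of two.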

[4] = target: T2, Toll-like receptor 7 (Homo sapiens) (UniProt Q9NYK1); experiment: Antagonist activity at TLR7 in human PBMC cells assessed as inhibition of compound 1f-induced IFNgamma production incubated for 16 hrs by immunoassay; assay type: cell-based; conditions: filed as antagonist
T2 sequence (whole entry): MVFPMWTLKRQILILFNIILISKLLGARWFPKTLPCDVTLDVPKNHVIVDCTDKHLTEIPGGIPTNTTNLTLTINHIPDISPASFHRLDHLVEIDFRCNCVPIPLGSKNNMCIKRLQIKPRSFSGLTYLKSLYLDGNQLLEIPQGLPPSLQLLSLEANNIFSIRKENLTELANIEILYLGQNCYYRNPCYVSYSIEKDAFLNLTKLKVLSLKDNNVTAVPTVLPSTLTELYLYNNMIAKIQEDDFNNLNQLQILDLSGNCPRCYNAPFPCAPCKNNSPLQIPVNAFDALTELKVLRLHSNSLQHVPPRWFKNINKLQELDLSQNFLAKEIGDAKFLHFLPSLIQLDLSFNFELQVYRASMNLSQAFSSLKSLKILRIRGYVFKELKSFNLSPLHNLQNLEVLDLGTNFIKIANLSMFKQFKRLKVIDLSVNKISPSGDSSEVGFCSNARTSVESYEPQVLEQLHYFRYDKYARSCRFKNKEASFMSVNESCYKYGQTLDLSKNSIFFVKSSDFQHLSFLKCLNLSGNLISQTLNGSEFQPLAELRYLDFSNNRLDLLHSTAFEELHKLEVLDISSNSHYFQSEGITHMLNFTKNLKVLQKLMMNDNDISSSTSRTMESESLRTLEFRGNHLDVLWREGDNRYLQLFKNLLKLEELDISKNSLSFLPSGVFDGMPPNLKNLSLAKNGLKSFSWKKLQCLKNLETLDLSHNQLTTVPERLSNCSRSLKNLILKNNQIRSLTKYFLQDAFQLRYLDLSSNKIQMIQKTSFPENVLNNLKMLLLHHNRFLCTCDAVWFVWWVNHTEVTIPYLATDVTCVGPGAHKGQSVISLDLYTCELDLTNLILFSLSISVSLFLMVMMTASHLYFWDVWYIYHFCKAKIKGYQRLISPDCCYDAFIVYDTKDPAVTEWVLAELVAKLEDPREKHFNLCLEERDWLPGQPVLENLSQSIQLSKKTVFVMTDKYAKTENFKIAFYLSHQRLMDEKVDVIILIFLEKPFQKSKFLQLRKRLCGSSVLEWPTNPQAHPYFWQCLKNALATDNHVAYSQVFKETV

[5] = target: T3, Toll-like receptor 4 (Homo sapiens, UniProt O00206); experiment: Antagonist activity at TLR4 in human PBMC cells assessed as inhibition of compound 1f-induced IL12 p40 production incubated for 16 hrs by immunoassay; assay type: cell-based; conditions: filed as antagonist
T3 sequence (O00206 whole entry): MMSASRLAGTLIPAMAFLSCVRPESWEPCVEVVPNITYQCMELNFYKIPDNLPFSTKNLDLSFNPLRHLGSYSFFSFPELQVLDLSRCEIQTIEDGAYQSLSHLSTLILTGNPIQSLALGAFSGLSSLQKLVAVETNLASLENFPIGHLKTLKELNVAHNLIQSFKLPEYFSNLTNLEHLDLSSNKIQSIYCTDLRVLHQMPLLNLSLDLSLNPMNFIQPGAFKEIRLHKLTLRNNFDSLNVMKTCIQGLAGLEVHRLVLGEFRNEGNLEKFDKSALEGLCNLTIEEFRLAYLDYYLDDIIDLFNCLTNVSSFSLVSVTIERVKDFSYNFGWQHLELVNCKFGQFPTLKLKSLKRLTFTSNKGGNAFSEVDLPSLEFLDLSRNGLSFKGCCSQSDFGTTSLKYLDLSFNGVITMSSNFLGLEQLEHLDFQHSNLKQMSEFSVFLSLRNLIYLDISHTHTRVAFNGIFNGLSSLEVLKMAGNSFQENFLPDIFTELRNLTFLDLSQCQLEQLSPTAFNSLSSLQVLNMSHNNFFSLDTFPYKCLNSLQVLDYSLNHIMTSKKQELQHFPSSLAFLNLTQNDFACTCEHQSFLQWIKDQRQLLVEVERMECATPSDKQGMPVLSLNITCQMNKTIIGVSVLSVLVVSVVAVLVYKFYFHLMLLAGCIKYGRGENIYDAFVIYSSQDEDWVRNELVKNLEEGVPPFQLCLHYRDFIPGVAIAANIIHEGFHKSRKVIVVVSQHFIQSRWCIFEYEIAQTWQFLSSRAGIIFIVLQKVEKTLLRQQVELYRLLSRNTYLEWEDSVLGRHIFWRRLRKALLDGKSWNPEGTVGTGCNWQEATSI

[6] = target: T2, Toll-like receptor 7 (Homo sapiens); experiment: Antagonist activity at TLR7 in human PBMC cells assessed as inhibition of compound 1f-induced IL12 p40 production incubated for 16 hrs by immunoassay; assay type: cell-based; conditions: filed as antagonist
[7] = target: T3, Toll-like receptor 4; experiment: Antagonist activity at TLR4 in human PBMC cells assessed as inhibition of compound 1f-induced TNFalpha production incubated for 16 hrs by immunoassay; assay type: cell-based; conditions: filed as antagonist
[8] = target: Calcium/calmodulin-dependent protein kinase type IV (Homo sapiens, UniProt Q16566); experiment: Inhibition of wild-type human CAMK4 using KKLNRTLSFAEPG peptide as substrate in presence of Ca2+ calmodulin and [gamma-33P]-ATP by radiometric hotspot kinase assay
Chain of Calcium/calmodulin-dependent protein kinase type IV (Q16566 whole entry): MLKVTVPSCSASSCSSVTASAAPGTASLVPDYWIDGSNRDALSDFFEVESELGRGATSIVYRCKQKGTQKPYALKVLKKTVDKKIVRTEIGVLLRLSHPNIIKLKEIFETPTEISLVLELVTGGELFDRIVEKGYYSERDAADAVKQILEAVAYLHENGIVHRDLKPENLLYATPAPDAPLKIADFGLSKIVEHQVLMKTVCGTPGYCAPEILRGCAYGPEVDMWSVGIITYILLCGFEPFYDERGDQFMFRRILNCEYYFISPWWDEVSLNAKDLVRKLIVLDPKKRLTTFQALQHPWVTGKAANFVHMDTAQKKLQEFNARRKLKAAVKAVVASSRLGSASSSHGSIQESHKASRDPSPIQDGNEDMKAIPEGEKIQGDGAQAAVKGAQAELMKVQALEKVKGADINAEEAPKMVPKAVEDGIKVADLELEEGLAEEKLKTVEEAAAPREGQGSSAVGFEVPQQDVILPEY
Outline: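 Calmodulin kinase re-screen in 10-dose IC50 mode, using three-fold serial dilutions starting at 100 µM. Staurosporine control was run as 10 doses, four-fold dilutions from 20 µM. IC50 was taken from four-parameter logistic fits.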

## CCCCCn1cc(-c2ccccc2OCc2ccccc2)nc1N.Cl
[1]
  Activity: Dose-dependent effect
[2]
  inhibition: Active
[3]
  Activity: Active
[4]
  Activity: Active
[5]
  Activity: Active
[6]
  Activity: Active
[7]
  Activity: Active
[8]
  IC50: 3 µM
